Results gathered from unrelated publications.
Protocols differ between the studies behind these lines.
BRAF V600E: Serine/threonine-protein kinase B-raf (BRAF, Homo sapiens, UniProt P15056, V600E)
Blk: Tyrosine-protein kinase Blk (Blk, Mus musculus, UniProt P16277)
DRD2: D(2) dopamine receptor (DRD2, Homo sapiens, UniProt P14416)
PARP16: Protein mono-ADP-ribosyltransferase PARP16 (PARP16, Homo sapiens, UniProt Q8N5Y8)
ADORA3: Adenosine receptor A3 (ADORA3, Homo sapiens, UniProt P0DMS8)
HTR1E: 5-hydroxytryptamine receptor 1E (HTR1E, Homo sapiens, UniProt P28566)
AGTR1: Type-1 angiotensin II receptor (AGTR1, Homo sapiens, UniProt P30556)
NPY1R: Neuropeptide Y receptor type 1 (NPY1R, Homo sapiens, UniProt P25929)

| Structure (SMILES) | target | test | setting | inhibition |
| --- | --- | --- | --- | --- |
| COc1ccc(-c2csc(NN=C(CS(=O)(=O)c3ccccc3)c3ccc(F)cc3)n2)cc1 | BRAF V600E | enzyme activity, inhibitor, ATP luminescence | 0.1 µM | 51% |
| CCN(CC)CCNC(=O)c1c(C)[nH]c(/C=C2\C(=O)Nc3ccc(F)cc32)c1C | Blk | enzyme activity, inhibitor | 0.3 µM | 36% |
| Cc1ccc(CNC(=O)[C@H](CCc2ccccc2)NC(=O)[C@H](CCc2ccccc2)NC(=O)[C@H](CCc2ccccc2)NC(=O)c2cnc(C)cn2)cc1 | Neutrophil elastase (ELANE, Homo sapiens, UniProt P08246) | enzyme activity, inhibitor | 100 µM | -8% |
| O=C(c1cccc(Cl)c1)N1CCN(CCNc2cc(=O)oc3ccccc23)CC1 | DRD2 | enzyme activity, inhibitor | 10 µM | -1.9% |
| Cc1ccc(C(CS(=O)(=O)c2ccccc2)=NN=C2N=C(c3ccc(Br)cc3)CS2)cc1 | BRAF V600E | enzyme activity, inhibitor, ATP luminescence | 10 nM | 43% |
| O=C1NCCCc2ccc(F)cc21 | PARP16 | enzyme activity, inhibitor | 10 µM | 74% |
| O=C(CSc1nc2nccnc2c(=O)n1CCc1ccccc1)Nc1nccs1 | Phosphatidylinositol 4-kinase type 2-alpha (PI4K2A, Homo sapiens, UniProt Q9BTU6) | enzyme activity, inhibitor | 10 µM | 9% |
| NS(=O)(=O)c1ccc(CCNCc2cccc3ccccc23)cc1 | DRD2 | enzyme activity, inhibitor | 10 µM | 42.2% |
| Cc1ccc(C(CS(=O)(=O)c2ccccc2)=NNc2nc(-c3ccc(OCCCCOc4ccc(-c5csc(NN=C(CS(=O)(=O)c6ccccc6)c6ccc(C)cc6)n5)cc4)cc3)cs2)cc1 | BRAF V600E | enzyme activity, inhibitor, ATP luminescence | 0.1 µM | 57% |
| COc1cc2c(cc1OC)-c1nnnn1CCC2 | PARP16 | enzyme activity, inhibitor | 10 µM | 83% |
| CC(C)CC(C)N1CCCn2c1nc1c2c(=O)n(C)c(=O)n1C (stereo not shown) | ADORA3 | ligand displacement, radioligand | 10 µM, cell membranes | 22% |
| Cc1ccc(C(CS(=O)(=O)c2ccccc2)=NNc2nc(C)c(N=Nc3ccccc3)s2)cc1 | BRAF V600E | enzyme activity, inhibitor, ATP luminescence | 10 µM | 85% |
| [N-]=[N+]=N[C@@H](CC(=O)NO)Cc1ccc2ccccc2c1 | Endoplasmic reticulum aminopeptidase 2 (ERAP2, Homo sapiens, UniProt Q6P179) | enzyme activity, inhibitor, fluorescence | 300 µM | 24% |
| COc1cc2c3c(c1OC)-c1cc4c(cc1CC3N(C)CC2)OCO4 (racemic) | HTR1E | ligand displacement, radioligand | 10 µM | 62% |
| O=C(c1ccc(Cl)cc1)N(Cc1ccccc1)C1CCCCC1 | AGTR1 | cell-free assay | 10 µM | -0.9% |
| O=C(Nc1ccc(S(=O)(=O)N2CCC(Cl)CC2)cc1)c1ccc([N+](=O)[O-])o1 | ADORA3 | ligand displacement, radioligand | 10 µM | 6% |
| Cc1ccc(C(CS(=O)(=O)c2ccccc2)=NNC(N)=S)cc1 | BRAF V600E | enzyme activity, inhibitor, ATP luminescence | 0.1 µM | 46% |
| CC(O)c1ccc(-c2ccc(CNCCc3c[nH]c4ccccc34)o2)cc1 (stereo not shown) | DRD2 | enzyme activity, inhibitor | 10 µM | 36.8% |
| O=C(c1ccc(F)cc1)N(Cc1ccccc1)C1CCCCC1 | NPY1R | cell-free assay | 10 µM | -9% |
| Cn1cnc(Br)c1C1=CN(c2ncnc3[nH]cnc23)CCS1 | Serine/threonine-protein kinase Nek5 (NEK5, Homo sapiens, UniProt Q6P3R8) | enzyme activity, inhibitor, radiometric | 2 µM | 90.4% |
| Cc1ccc(C(CS(=O)(=O)c2ccccc2)=NNC2=NC(=O)C(=NNc3ccc([N+](=O)[O-])cc3)S2)cc1 | BRAF V600E | enzyme activity, inhibitor, ATP luminescence | 10 µM | 89% |
| Cc1ccc(Nc2nccc(N(C)c3ccc4c(C)n(C)nc4c3)n2)cc1S(N)(=O)=O | Dual specificity mitogen-activated protein kinase kinase 4 (Map2k4, Mus musculus, UniProt P47809) | enzyme activity, inhibitor | 0.3 µM | 11% |
| COc1cc(NC(C)=O)c(Cl)cc1C(=O)Nc1nccs1 | AGTR1 | cell-free assay | 10 µM | 4.8% |

| Structure (SMILES) | target | test | setting | inhibition |
| --- | --- | --- | --- | --- |
| Cc1ccc(C(CS(=O)(=O)c2ccccc2)=NNC2=NC(=O)C(=NNc3ccccc3)S2)cc1 | BRAF V600E | enzyme activity, inhibitor, ATP luminescence | 10 nM | 32% |
| CCCCCCN1CCCn2c1nc1c2c(=O)n(C)c(=O)n1C | ADORA3 | ligand displacement, radioligand | 10 µM, cell membranes | 39% |
| CNC(=O)c1cc(Oc2ccc(NC(=O)Nc3ccc(Cl)c(C(F)(F)F)c3)cc2)ccn1 | Blk | enzyme activity, inhibitor | 0.3 µM | -25% |
| CCCCN1CCCn2c1nc1c2c(=O)n(C)c(=O)n1C | ADORA3 | ligand displacement, radioligand | 10 µM, cell membranes | 12% |
| CC(=O)N[C@H]1CSSC[C@@H](C(=O)N[C@H](Cc2c[nH]c3ccccc23)C(N)=O)NC(=O)[C@@H](Cc2ccccc2)NC(=O)[C@H](CCCNC(=N)N)NC1=O | Melanocortin receptor 3 (MC3R, Homo sapiens, UniProt P41968) | ligand displacement, radioligand | 10 µM, 40 min | 35% |
| CCCCCN1CCCn2c1nc1c2c(=O)n(C)c(=O)n1C | ADORA3 | ligand displacement, radioligand | 10 µM, cell membranes | 21% |
| Cc1ccc(C(C)C)c(OCC(O)CN2CCN(c3ccccc3F)CC2)c1 (stereo not shown) | DRD2 | enzyme activity, inhibitor | 10 µM | 32.3% |
| NC(=S)NN=C(CS(=O)(=O)c1ccccc1)c1ccc(F)cc1 | BRAF V600E | enzyme activity, inhibitor, ATP luminescence | 10 µM | 92% |
| CCN(CC)c1ccc(C2Nc3ccc(C(=O)c4ccccc4)cc3NC3=C2C(=O)CC(C)(C)C3)cc1 (stereo not shown) | HTR1E | ligand displacement, radioligand | 10 µM | 5% |
| Oc1cccc(Nc2nc(-c3ccc(F)cc3F)cs2)c1 | AGTR1 | cell-free assay | 10 µM | -7.2% |
| CC(O)c1ccc(-c2ccc(CNCCc3ccc(S(N)(=O)=O)cc3)o2)cc1 (stereo not shown) | DRD2 | enzyme activity, inhibitor | 10 µM | 22.1% |
| CNCc1ccc(-c2cc(-c3nc(-c4ccc(S(=O)(=O)C(C)C)cc4)cnc3N)on2)cc1 | Blk | enzyme activity, inhibitor | 0.4 µM | 2% |
| CCCCCC(C)N1CCCn2c1nc1c2c(=O)n(C)c(=O)n1C (stereo not shown) | ADORA3 | ligand displacement, radioligand | 10 µM, cell membranes | 32% |
| COc1ccccc1N1CCN(CC(O)Cn2cnc3c2c(=O)n(C)c(=O)n3C)CC1 (stereo not shown) | DRD2 | enzyme activity, inhibitor | 10 µM | 2.6% |
| O=C1NCCCc2c(O)cccc21 | PARP16 | enzyme activity, inhibitor | 10 µM | 0% |
| C=CN1CCCn2c1nc1c2c(=O)n(C)c(=O)n1C | ADORA3 | ligand displacement, radioligand | 10 µM, cell membranes | 11% |
| C=CCn1c(SCC(=O)NC2=NN(c3ccccc3)C(=O)C2)nnc1-c1cccs1 | DRD2 | enzyme activity, inhibitor | 10 µM | -12.8% |
| C#CCN1CCCn2c1nc1c2c(=O)n(C)c(=O)n1C | ADORA3 | ligand displacement, radioligand | 10 µM, cell membranes | 11% |
| CN(C)C1CCN(CC#Cc2nn(C3CCCC3)c3nc(NCc4ccccc4)ncc23)C1 (stereo not shown) | Mitogen-activated protein kinase 8 (MAPK8, Homo sapiens, UniProt P45983) | enzyme activity, inhibitor, FRET | 10 µM | 8% |
| O=C1N=C(N2CCCCN2)S/C1=C\c1ccc(F)cc1O | NPY1R | ligand displacement, radioligand | 10 µM | < 10% |
| CCOCCNC(=O)NC12CC3CC(CC(C3)C1)C2 | ephB (Mycobacterium tuberculosis, UniProt I6YC03) | enzyme activity, inhibitor | 10 nM | 8.7% |
| C=CCN1CCCn2c1nc1c2c(=O)n(C)c(=O)n1C | ADORA3 | ligand displacement, radioligand | 10 µM, cell membranes | 17% |
| O=C(CCN1CCC(O)(c2ccc(F)cc2)C1)c1ccc2c(c1)OCCO2 (stereo not shown) | DRD2 | enzyme activity, inhibitor | 10 µM | 41.3% |
